# Assay results as given in ChEMBL document CHEMBL3227950, “Ames test of 1-(X-phenyl)-3,3-dialkyltriazenes. A quantitative structure-activity study” (J Med Chem, 1979).
# Tested on: Salmonella typhimurium
# Assay: Mutagenicity in Salmonella typhimurium strain TA92 assessed as number of bacterial revertants after 2 days by Ames test in presence of rat liver S9 fraction
# Type: toxicity, organism-based
# Settings: salmonella enterica subsp. enterica serovar typhimurium, s9, 48 h
# Method in brief: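 S. typhimurium TA92 (hisG46, pKM101) grown 12-16 h at 37 °C in nutrient broth (~10⁹ cells/mL). S-9 from livers of Aroclor 1254-induced female Sprague-Dawley rats (500 mg/kg ip, 5 days before sacrifice). Compound in Me₂SO, bacteria and S-9 mix preincubated 20 min at 30 °C, then plated in histidine/biotin top agar and incubated 2 days at 37 °C. Revertants were hand counted, with spontaneous control revertants subtracted. Triplicates were run. The end point was 30 revertants/10⁸ bacteria, interpolated to give log 1/C.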
row,SMILES,log(1/C)
1,CN(C)/N=N/c1ccc(C(N)=O)cc1,4.04
2,CN(C)/N=N/c1ccc(C(F)(F)F)cc1,5.99
3,COc1cc2c(c3oc(=O)c4c(c13)CCC4=O)[C@@H]1C=CO[C@@H]1O2 [AFLATOXIN],9.48
4,CCCCN(C)/N=N/c1ccc(C(N)=O)cc1,5.41
5,Cc1ccc(/N=N/N(C)C)cc1,7
6,CN(C)/N=N/c1cccc(NC(N)=O)c1,4.19
7,CN(C)/N=N/c1cccc(C(N)=O)c1,3.51
8,CC(=O)Nc1ccc(/N=N/N(C)C)cc1,5.83
9,CN(/N=N/c1ccc(C(N)=O)cc1)C(C)(C)C,3.83
10,CN(C)/N=N/c1ccc(Cl)cc1,6.48
11,CN(C)/N=N/c1ccc(C#N)cc1,4.43
12,C=CCN(C)/N=N/c1ccc(C(N)=O)cc1,4.16
13,CN(C)/N=N/c1ccc(NC(N)=O)cc1,5.59
14,CN(C)/N=N/c1ccccc1,5.32
15,Cc1cccc(/N=N/N(C)C)c1,6.44
16,CN(C)/N=N/c1ccc(-c2ccccc2)cc1,7.67
17,CN(C)/N=N/c1[nH]cnc1C(N)=O [DACARBAZINE],3
18,CN(C)/N=N/c1ccc(S(N)(=O)=O)cc1,3.49
19,CC(=O)c1ccc(/N=N/N(C)C)cc1,4.47
20,CN(C)/N=N/c1cc(C#N)cc(C#N)c1,3.46
